Measured values: ChEMBL document CHEMBL1143412, “RSV604, a novel inhibitor of respiratory syncytial virus replication” (Antimicrob Agents Chemother, 2007)
Active and inactive are the calls of the source. The rule behind the calls is not given here.

Experiments:
[1] = system: Respiratory syncytial virus; test: Antiviral activity against RSV infected human Hep2 cells assessed as reduction of plaque formation pretreated 2 hrs before viral infection; type: functional, organism-based; conditions: HEp-2
Outline: (§1)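 Plaque reduction in HEp-2 cells with compound added either 2 h before infection or 6 h after. Duplicate wells per dilution. Percent plaque reduction calculated against compound-free infected wells. Four independent experiments.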

[2] = system: Respiratory syncytial virus; test: Antiviral activity against RSV infected human Hep2 cells assessed as reduction of plaque formation treated 6 hrs after viral infection; type: functional, organism-based; conditions: HEp-2; outline: as §1
[3] = system: Respiratory syncytial virus; test: Antiviral activity against RSV infected human Hep2 cells assessed as plaque reduction […] by plaque reduction assay; type: functional, HEp-2; set-up: scale not given: the % may be the effect or the level left
[4] = system: Respiratory syncytial virus; test: Drug resistance, ratio of EC50 for plaque picked A-33903-resistant RSV RSS from passage 2 to EC50 for DMSO-passaged wild type RSV RSS; type: functional
[5] = system: Respiratory syncytial virus; test: Antiviral activity against RSV RSS infected human Hep2 cells assessed as inhibition of virus-induced cell death after 6 days by XTT assay; type: functional, organism-based; conditions: HEp-2, 144 h
Outline: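 HEp-2 cells seeded at 4 × 10³ per well in DMEM with 10% FBS, infected next day with RSV RSS dosed to give about 80% cytopathic effect by day 6. Serial compound dilutions (top 10 μM, 0.5% DMSO) present throughout. Viability read by XTT reduction after 6 days. EC50 taken as 50% reduction in virus-induced cell death.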

[6] = system: Respiratory syncytial virus; test: Antiviral activity against RSV RSS infected human Hep2 cells assessed as reduction of viral antigen synthesis after 3 days by ELISA; type: functional, organism-based; conditions: HEp-2, 72 h
Outline: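 HEp-2 cells seeded at 5 × 10³ per well in DMEM/10% FBS for 24 h, infected with RSV RSS at MOI about 0.02, serial compound dilutions for 3 days. Cells fixed and permeabilised in methanol-acetone, blocked in milk-Tween. Probed with mouse anti-RSV monoclonal then HRP anti-mouse. Developed with o-phenylenediamine/H2O2, absorbance […].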

[7] = system: Respiratory syncytial virus; test: Antiviral activity against RSV RSS infected human Hep2 cells after 5 days by plaque reduction assay; type: functional, organism-based; conditions: HEp-2, 120 h
Outline: (§2)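 HEp-2 monolayers in six-well plates infected with 0.2 ml of 500 PFU/ml virus. After 2 h, overlaid with DMEM, 2% FBS, 0.6% agarose plus compound dilution series. Incubated 5 days, formaldehyde-fixed, plaques stained with methylene blue or immunostained and counted. Activity expressed as percent of plaques in untreated infected wells.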

[8] = system: Respiratory syncytial virus; test: Antiviral activity against RSV Long infected human Hep2 cells after 5 days by plaque reduction assay; type: functional, organism-based; conditions: HEp-2, 120 h; outline: as §2
[9] = system: Respiratory syncytial virus; test: Antiviral activity against RSV A2 infected human Hep2 cells after 5 days by plaque reduction assay; type: functional, organism-based; conditions: A2, HEp-2, 120 h; outline: as §2
[10] = system: Respiratory syncytial virus; test: Antiviral activity against RSV B infected human Hep2 cells after 5 days by plaque reduction assay; type: functional, organism-based; conditions: HEp-2, 120 h; outline: as §2
[11] = Cytotoxicity against RSV RSS infected human Hep2 cells after 6 days by XTT assay; type: cell-based, HEp-2
[12] = Therapeutic index, CC50 for human Hep2 cells to EC50 for RSV RSS; type: cell-based, HEp-2; conditions: read-out: Ratio CC50/EC50
Outline: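 Ratio of CC50 from uninfected HEp-2 XTT control plates to EC50 from RSV RSS-infected XTT plates, both read after 6 days.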

[13] = Cytotoxicity against RSV RSS infected human Hep2 cells up to 50 uM after 6 days by XTT assay; type: cell-based; conditions: hep-2, 144 h
Outline: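 Uninfected cell-control plates run in parallel with the RSV XTT assay. HEp-2 cells at 4 × 10³ per well in DMEM/10% FBS, serial compound dilutions with 0.5% DMSO, 6 days. Viability by XTT. CC50 is the concentration giving 50% compound-induced cell death.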

[14] = system: Respiratory syncytial virus; test: Antiviral activity against DMSO-passaged wild type RSV RSS infected human Hep2 cells by plaque reduction assay; type: functional, organism-based; conditions: HEp-2; outline: as §2
[15] = system: Respiratory syncytial virus; test: Antiviral activity against plaque picked RSV604-resistant RSV RSS from passage 2 in human Hep2 cells by plaque reduction assay; type: functional, organism-based; conditions: HEp-2; outline: as §2
[16] = system: Respiratory syncytial virus; test: Drug resistance, ratio of EC50 for plaque picked RSV604-resistant RSV RSS from passage 2 to EC50 for DMSO-passaged wild type RSV RSS; type: functional
[17] = system: Respiratory syncytial virus; test: Antiviral activity against plaque picked A-33903-resistant RSV RSS from passage 2 in human Hep2 cells by plaque reduction assay; type: functional, organism-based; conditions: HEp-2; outline: as §2
[18] = system: Respiratory syncytial virus; test: Antiviral activity against RSV RSS M2 mutant infected human Hep2 cells after 5 days by plaque reduction assay; type: functional, organism-based; conditions: HEp-2, 120 h; outline: as §2
[19] = system: Respiratory syncytial virus; test: Antiviral activity against RSV RSS with N protein N105D mutation in human Hep2 cells after 5 days by plaque reduction assay; type: functional, organism-based; conditions: HEp-2, 120 h; outline: as §2
[20] = system: Respiratory syncytial virus; test: Antiviral activity against RSV RSS with N protein […] mutation in human Hep2 cells after 5 days by plaque reduction assay; type: functional, organism-based; conditions: HEp-2, 120 h; outline: as §2
[21] = system: Respiratory syncytial virus; test: Antiviral activity against RSV RSS with N protein L139I mutation in human Hep2 cells after 5 days by plaque reduction assay; type: functional, organism-based; conditions: HEp-2, 120 h; outline: as §2
[22] = system: Respiratory syncytial virus; test: Antiviral activity against RSV RSS with N protein I129L plus L139I mutant mutation in human Hep2 cells after 5 days by plaque reduction assay; type: functional, organism-based; conditions: HEp-2, 120 h; outline: as §2
[23] = system: Respiratory syncytial virus; test: Drug resistance, ratio of EC50 for RSV RSS M2 mutant to EC50 for wild type RSV RSS; type: functional
[24] = system: Respiratory syncytial virus; test: Drug resistance, ratio of EC50 for RSV RSS with N protein N105D mutation to EC50 for wild type RSV RSS; type: functional
[25] = system: Respiratory syncytial virus; test: Drug resistance, ratio of EC50 for RSV RSS with N protein L139I mutation to EC50 for wild type RSV RSS; type: functional
Bovine orthopneumovirus = test: Antiviral activity against bovine RSV snook infected human Hep2 cells after 5 days by plaque reduction assay; type: functional, organism-based, Bovine respiratory syncytial virus; conditions: HEp-2, 120 h; outline: as §2
[26] = system: Pneumonia virus of mice 15; test: Antiviral activity against Pneumonia virus of mice 15 infected human Hep2 cells after 5 days by plaque reduction assay; type: functional, organism-based; conditions: murine pneumonia virus, HEp-2, 120 h; outline: as §2
Human respirovirus 1 = test: Antiviral activity against Parainfluenza virus type 1 infected human Hep2 cells after 5 days by plaque reduction assay; type: functional, organism-based; conditions: Human respirovirus 1, HEp-2, 120 h; outline: as §2
Human respirovirus 3 = test: Antiviral activity against Parainfluenza virus type 3 infected human Hep2 cells after 5 days by plaque reduction assay; type: functional, organism-based; conditions: Human respirovirus 3, HEp-2, 120 h; outline: as §2
Metapneumovirus = test: Antiviral activity against human Metapneumovirus infected human Hep2 cells after 5 days by plaque reduction assay; type: functional, organism-based; conditions: HEp-2, 120 h; outline: as §2
[27] = system: Respiratory syncytial virus; test: Antiviral activity against RSV A isolates infected human Hep2 cells after 5 days by plaque reduction assay; type: functional, organism-based; conditions: HEp-2, 120 h; outline: as §2
[28] = system: Respiratory syncytial virus; test: Antiviral activity against RSV B isolates infected human Hep2 cells after 5 days by plaque reduction assay; type: functional, organism-based; conditions: HEp-2, 120 h; outline: as §2
[29] = system: Respiratory syncytial virus; test: Drug resistance, ratio of EC50 for RSV RSS with N protein I129L plus L139I mutant mutation to EC50 for wild type RSV RSS; type: functional
[30] = system: Respiratory syncytial virus; test: Antiviral activity against recombinant RSV expressing GFP infected HAE cells assessed as inhibition of viral replication at 2 uM by fluorescence microscopy; type: functional, organism-based
[31] = system: Respiratory syncytial virus; test: Antiviral activity against recombinant RSV expressing GFP infected HAE cells assessed as inhibition of viral replication at 1 uM by fluorescence microscopy; type: functional, organism-based
[32] = system: Respiratory syncytial virus; test: Antiviral activity against recombinant RSV expressing GFP infected HAE cells assessed as inhibition of viral replication at 10 uM by fluorescence microscopy; type: functional, organism-based
[33] = system: Respiratory syncytial virus; test: Antiviral activity against recombinant RSV expressing GFP infected HAE cells assessed as inhibition of viral replication at 20 uM by fluorescence microscopy; type: functional, organism-based
[34] = system: Respiratory syncytial virus; test: Antiviral activity against recombinant RSV expressing GFP infected HAE cells assessed as lack of viral replication-dependent green fluorescence level at 2 uM by fluorescence microscopy; type: functional, organism-based
[35] = system: Respiratory syncytial virus; test: Antiviral activity against recombinant RSV expressing GFP infected HAE cells assessed as lack of viral replication-dependent green fluorescence level at 10 uM by fluorescence microscopy; type: functional, organism-based
[36] = system: Respiratory syncytial virus; test: Antiviral activity against recombinant RSV expressing GFP infected HAE cells assessed as lack of viral replication-dependent green fluorescence level at 20 uM by fluorescence microscopy; type: functional, organism-based
[37] = Cytotoxicity against recombinant RSV expressing GFP infected HAE cells at 20 uM for 7 days; type: cell-based; conditions: human, 168 h
Outline: (§3)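 Differentiated human airway epithelial cultures exposed to 20 μM compound for 7 days. Scored for gross cytotoxicity, leakage of basolateral fluid to the apical surface, and cilium beat frequency.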

[38] = Toxicity in recombinant RSV expressing GFP infected HAE cells assessed as leakage of basolateral fluid to apical surface at 20 uM for 7 days; conditions: human, 168 h; outline: as §3
[39] = Toxicity in recombinant RSV expressing GFP infected HAE cells assessed as alteration of cilium beat frequency at 20 uM for 7 days; conditions: human, 168 h; outline: as §3
[40] = system: Respiratory syncytial virus; test: Antiviral activity against 0.02 MOI RSV RSS infected human Hep2 cells assessed as inhibition of virus-induced cell death after 6 days by XTT assay; type: functional, organism-based; conditions: HEp-2, 144 h
[41] = system: Respiratory syncytial virus; test: Antiviral activity against 1.5 MOI RSV RSS infected human Hep2 cells assessed as inhibition of virus-induced cell death after 6 days by XTT assay; type: functional, organism-based; conditions: HEp-2, 144 h

O=c1n(Cc2nc3ccccc3n2CCCCO)c2cnccc2n1C1CC1
Activity [1]: Active
Activity [2]: inactive
Activity [3]: 50%

CC(=O)NC1N=C(c2ccccc2)c2ccccc2NC1=O (stereo not given)
fold change (FC) [4]: 3.1
EC50 [5]: 9.6 µM
EC50 [6]: 10.1 µM
EC50 [7]: 9.7 µM
EC50 [8]: 7.2 µM
EC50 [9]: 15.1 µM
EC50 [10]: 3.5 µM
CC50 at 144 h [11]: > 50 µM
selectivity ratio [12]: > 5
Activity [13]: Non-toxic
EC50 [14]: 8.1 µM
EC50 [15]: > 100 µM
fold change (FC) [16]: >12.3
EC50 [17]: 27.6 µM

COc1cc(S(C)(=O)=O)ccc1C(=O)N[C@H]1N=C(c2ccccc2)c2ccccc2NC1=O
EC50 [5]: 0.5 µM
EC50 [6]: 1.3 µM
EC50 [7]: 0.5 µM
EC50 [8]: 0.39 µM
EC50 [10]: 0.43 µM
CC50 at 144 h [11]: > 50 µM
selectivity ratio [12]: > 100
EC50 [14]: 0.4 µM
EC50 [15]: 16.9 µM
fold change (FC) [16]: 42.3

O=C(Nc1ccccc1F)N[C@H]1N=C(c2ccccc2)c2ccccc2NC1=O [RSV-604]
fold change (FC) [4]: 3.9
EC50 [18]: 1.14 µM
EC50 [19]: 4.78 µM
EC50 [20]: 6.03 µM
EC50 [21]: 6.7 µM
EC50 [22]: > 20 µM
fold change (FC) [23]: 1.2
fold change (FC) [24]: 5
fold change (FC) [25]: 7
EC50 [5]: 0.86 µM
EC50 [6]: 1.7 µM
EC50 [7]: 0.9 µM
EC50 [8]: 0.8 µM
EC50 [9]: 0.5 µM
EC50 [10]: 0.6 µM
CC50 at 144 h [11]: > 50 µM
selectivity ratio [12]: > 58
EC50 (Bovine orthopneumovirus): 0.3 µM
EC50 [26]: > 50 µM
EC50 (Human respirovirus 1): > 50 µM
EC50 (Human respirovirus 3): > 50 µM
EC50 (Metapneumovirus): > 50 µM
EC50 [27]: 0.8 µM
EC50 [28]: 0.8 µM
Activity [1]: Active
Activity [2]: Active
EC50 [14]: 0.6 µM
fold change (FC) [29]: >20
Activity [30]: Active
Activity [31]: Active
Activity [32]: Active
Activity [33]: Active
Activity [34]: Active
Activity [35]: Active
Activity [36]: Active
Activity [37]: Not Active
Activity [38]: Not Active
Activity [39]: Not Active
EC50 [40]: 1.4 µM
EC50 [41]: 2.55 µM
EC50 [15]: 30.4 µM
fold change (FC) [16]: 50.7
EC50 [17]: 2.7 µM
